Sampled rows, rich in hits. Any-hit rate of the full collection: about 9.6%.
BaF3 parental: parental Ba/F3 viability inhibition as JAK2V617F counter-screen; CellTiter-Glo ATP luminescence; inhibition, % at 5.6 µM; actives 1.1% (n = 220,000); AID 1486;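 active = inhibition above a per-campaign cutoff, the mean inhibition of all tested compounds plus 3 SD, cut at about 27% in these data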;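 also: 0% = DMSO wells and 100% = JAK Inhibitor I control wells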
MT stabilizer: microtubule stabilization, imaging screen; HeLa tubulin immunostaining HCS, 24 h; share of cells brighter than vehicle mean+2SD; % tubulin-high responders, % at 10 µM; actives 0.83% (n = 200,000); AID 2205;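 active = plate Z-score above 3 for both tubulin-high and condensed-nucleus cell shares, with cell loss under 80%, at 10 µM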;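 also: anti alpha tubulin signal scored within the nucleus-defined area of each cell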
APP transl inh: APP translation inhibition. AID 1285. inhibition, % at 2 µM. SH-SY5Y APP 5'UTR-luciferase reporter, luminescence. actives 0.82% (n = 190,000);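 active = inhibition above a set limit, derived from the sample mean plus 3 SD, cut at about 45% in these data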
L major viab: inhibitors of Leishmania major promastigote growth. Leishmania major promastigotes, resazurin fluorescence viability. inhibition, % at 10 µM. actives 9% (n = 200,000); in the data active = inhibition above about 50%;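 also: promastigotes grown with compound for 44 hours at 28 °C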
b-catenin transl: alters nuclear translocation of beta-catenin in HeLa cells. immunofluorescence imaging. nuclear translocation activity, % at 5 µM. AID 1665. actives 0.3% (n = 190,000);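 active = nuclear translocation activity above 50% at 5 µM, with a well cell count of 50 or more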;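 also: per-cell ratio of nuclear to cytoplasmic median beta-catenin stain intensity; plate controls were DMSO negative control for no effect and GSK-3 inhibitor IX positive control for full effect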
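System: HeLa cells, endogenous beta-catenin; compound dosing: 5 µM primary single dose, 0.1% DMSO, 0.02–20 µM confirmation series; incubation: 24 h compound exposure at 37°C, 5% CO2; signal: beta-catenin immunofluorescence imaging with DAPI; evaluation: % activation, nuclear-to-cytoplasmic median beta-catenin signal ratio per cell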
Ba/F3 V617F tox: lowers viability of Ba/F3 cells expressing EpoR and JAK2V617F; ATP luminescence; inhibition, % at 5.6 µM; actives 1.1% (n = 220,000); AID 1446;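 active = inhibition above the campaign mean plus 3 SD over all tested compounds, cut at about 24% in these data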;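 also: cytokine-independent growth of Ba/F3 cells driven by EpoR plus mutant JAK2; 0% = DMSO-treated cells and 100% = JAK inhibitor I control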
* = called active by the depositor; nt = no result given.

SMILES | BaF3 parental | MT stabilizer | APP transl inh | L major viab | b-catenin transl | Ba/F3 V617F tox
COc1ccc(Br)cc1/C=N/NC(=O)c1ccco1 | 3 | nt | -10 | 2 | 2 | 3
COc1ccc2nc3oc(C(=O)Nc4ccc(OC)c(OC)c4)cc3cc2c1 | 6 | 1 | -6 | -6 | nt | -2
CC(=O)Nc1ccc(Nc2ncnc3c2cnn3-c2ccccc2)cc1 | 6 | 3 | -20 | 9 | -1 | -1
CCOC(=O)N1CCN(C(=O)/C(=C/c2ccc(Br)cc2)NC(=O)c2ccc(OC)cc2)CC1 | 0 | 2 | -20 | -4 | -2 | -1
Fc1ccccc1-c1nc2nc3ccccc3nc2n1CC1CCCO1 (centres undefined) | 1 | nt | nt | nt | 0 | 1
COCC1CCCN(Cc2cn(-c3ccccc3)nc2-c2ccc3c(c2)OCO3)C1 (centres undefined) | 3 | 2 | -6 | 13 | -1 | -1
CCCN(CCC)CCCNc1ccc2nnc(-c3ccc(F)cc3)n2n1 | 6 | 8 | 1 | 59* | 3 | 6
N#CC1=C(N)C2=CCCC[C@H]2[C@H](c2cccc(F)c2)C1(C#N)C#N | 7 | 5 | 2 | 81* | 0 | 5
Cn1c(CN2CCN(C(=O)c3ccccc3)CC2)nc2cc([N+](=O)[O-])ccc21 | 9 | 2 | 9 | 51* | -4 | 4
CCn1cc(C(=O)O)c(=O)c2cc(F)c(N/N=C/c3ccccc3[N+](=O)[O-])cc21 | 12 | 6 | 0 | 78* | 2 | 7
O=C(COc1ccccc1C(=O)Nc1ccccc1)c1ccc(Br)cc1 | 0 | 4 | -9 | 28 | -6 | -3
O=C(NCc1cccs1)C(Cc1ccccc1)NS(=O)(=O)c1cccs1 (centres undefined) | 6 | 1 | -8 | 14 | -4 | -2
Cc1cccc(-n2c(C)cc(C=C(C#N)C#N)c2C)c1 | 7 | 1 | 1 | 62* | 0 | 3
O=C(CNc1cccc2ccccc12)N/N=C/c1ccc([N+](=O)[O-])o1 | -2 | 6 | 0 | 99* | 1 | -3
Cc1ccc(OCCN2CCN(c3nc(NCc4ccco4)c4ccccc4n3)CC2)cc1 | 6 | 3 | 9 | 99* | 3 | -1
CCCC(=O)N1CCN(c2ccc(NC(=S)NC(=O)c3cccc(C)c3)cc2)CC1 | 3 | 3 | -14 | 27 | -5 | 1
CC(CC(=O)O)CC(=O)Nc1ccc(Br)cc1 (centres undefined) | -2 | nt | nt | nt | 0 | -4
CC(C)C(=O)Nc1nnc(CCc2nnc(NC(=O)C(C)C)s2)s1 | 1 | 4 | 8 | -5 | 1 | -4
CCN(CC)S(=O)(=O)c1cc(NS(=O)(=O)c2c(Cl)cccc2Cl)ccc1C | 5 | 2 | -16 | 2 | 0 | 4
COC(=O)c1ccc(C(=O)OC)c(NC(=S)N2CCN(c3ccccn3)CC2)c1 | 8 | 1 | -17 | 5 | 1 | 1
O=C(CNC(=O)c1ccncc1)N/N=C/c1ccccc1[N+](=O)[O-] | 2 | 4 | -16 | 18 | nt | -1
Cn1c(-c2ccccc2)c(CCO)c2ccccc21 | 5 | 2 | -4 | 35 | 0 | 1
Cc1cccc(Cn2c(O)c(N=NC(=S)Nc3ccccc3F)c3ccccc32)c1 | 2 | 3 | 32 | 97* | -2 | -1
CC(Cc1cccs1)NC(=S)Nc1ccccc1 (centres undefined) | 6 | 2 | -18 | 60* | nt | 4
COc1cc2c(cc1NC(=O)Nc1ccc(C)cc1)oc1ccccc12 | 1 | 3 | 9 | 98* | -5 | -5
SMILES | BaF3 parental | MT stabilizer | APP transl inh | L major viab | b-catenin transl | Ba/F3 V617F tox
CC(C)(C)C(=O)Nc1nnc(CSCc2ccccc2F)s1 | 4 | 1 | -12 | 100* | nt | -1
COc1ccc2cc(/C(C)=N/NC(=S)Nc3cc(S(=O)(=O)N4CCOCC4)ccc3N3CCOCC3)ccc2c1 | 12 | 7 | -27 | 75* | 2 | 3
O=C(NCCCO)C(=O)NCc1ccccn1 | 8 | 2 | 19 | 6 | 2 | 4
CC1C(=O)NN=C1C(=O)N/N=C/c1ccco1 (centres undefined) | 4 | 3 | 72* | -5 | 1 | 5
COc1ccc(N2CS(=O)CC2=O)cc1 (centres undefined) | 0 | 2 | 10 | -4 | 0 | -5
COc1cc(C)c(Br)cc1S(=O)(=O)NCCCN1CCOCC1 | 1 | 4 | 13 | 75* | -2 | 1
CCc1ccc(Cc2cnc(NC(=O)C3=NCCN3)s2)cc1 | 6 | 2 | -2 | -6 | 0 | 2
C=CCn1c(SCc2nc3c(c(=O)[nH]c(=O)n3CCCC)n2CCC)nnc1-c1ccccc1 | 1 | 2 | -12 | -2 | -3 | -3
Cc1nc2c(Br)cc(Br)cc2cc1O | 2 | 2 | -14 | -5 | -14 | -1
CCCCCCCCn1ccc(=N)cc1 | 90* | nt | nt | nt | 2 | 99*
C=CCn1c(SCc2csc(-c3ccc(C)cc3)n2)nnc1-c1ccccc1OC | 6 | 3 | -3 | 100* | 0 | -3
Cn1c(=O)c(=O)n(C)c2cc(S(=O)(=O)N3CCN(c4ccc(F)cc4)CC3)ccc21 | 3 | 5 | -4 | -4 | 1 | 1
Cc1ccc(C(=O)NNC(=S)NC(=O)c2ccc(Cl)cc2)cc1 | 1 | 4 | -1 | 64* | nt | -2
CC1(C)C2CC=C(/C=N/NC(=S)Nc3cccnc3)C1C2 (centres undefined) | 4 | 11 | -18 | 97* | 1 | -2
O=C1c2cccc3cccc(c23)C(=O)N1CCN1CCN(C(=S)Nc2ccc(Cl)cc2)CC1 | 2 | 5 | 7 | 34 | -2 | 0
CC1CN(c2ccc(C(F)(F)F)cc2[N+](=O)[O-])CCN1S(C)(=O)=O (centres undefined) | 12 | 3 | -4 | 77* | 1 | 1
COc1ccc(C(C(=O)NC2CCCC2)N(Cc2ccccc2)C(=O)CNC(=O)c2ccco2)cc1 (centres undefined) | 7 | 3 | -9 | 67* | 3 | -3
Cc1ccc(NC(=O)CSc2nnc(-c3ccc(S(=O)(=O)N4CCCC4)cc3)o2)cc1C | 4 | 5 | -13 | 8 | -1 | 1
O=C(NNC(=S)NC(=O)c1cccs1)c1ccc(NC(=O)c2ccccc2)cc1 | 3 | 4 | 15 | 99* | -4 | -1
CC(C)CCN(C(=S)Nc1cccc(F)c1)C1CCN(C(C)C)CC1 | 1 | 4 | -14 | 12 | 0 | -2
O=C(O)CC1S/C(=N/N=C/c2ccc(-c3ccc(Cl)cc3[N+](=O)[O-])o2)NC1=O (centres undefined) | 2 | 2 | nt | 99* | 2 | 0
COc1ccc(-c2n[nH]c(C)c2-c2ccc(Cl)cc2)c(O)c1 | 2 | 5 | -1 | 46 | 0 | -2
CNC(=S)N(Cc1cc2ccc(OC)cc2[nH]c1=O)CC1CCCO1 (centres undefined) | 11 | 3 | -2 | -3 | -1 | 0
